Results reported in ChEMBL document CHEMBL5252669, “Semisynthetic blasticidin S ester derivatives show enhanced antibiotic activity” (RSC Med Chem, 2023).
Values after ≈ are worked out from the molar mass of the structure shown. Active and inactive are the calls of the source. The calls are words filed in the database; no cut-off is given here.

System: Candida albicans
Assay: Antifungal activity against Candida albicans assessed as zone of inhibition incubated for 18 hrs by spot on lawn assay
Format: functional, organism-based
Conditions: not given
Procedure, shortened: (§1)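 Overnight LB cultures diluted to OD600 0.01 in 0.7% LB top agar, overlaid on 1.5% LB agar; 5 mg mL−1 aqueous compound spotted at 35, 25, 10 and 5 μg with 1:1 water/methanol vehicle spot; 37 °C, 18 h; inhibition zone diameter measured by ruler.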

Q: With `CCCCOC(=O)[C@H]1O[C@@H](n2ccc(N)nc2=O)C=C[C@@H]1NC(=O)C[C@@H](N)CCN(C)C(=N)N` as the molecule, how does the Activity read?
A: The Activity was “inactive”.

System: Enterococcus
Assay: Antibacterial activity against vancomycin-resistant Enterococcus assessed as zone of inhibition incubated for 18 hrs by spot on lawn assay
Format: functional, organism-based
Conditions: not given
Procedure, shortened: (§2)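 Spot-on-lawn assay. Plates of 1.5% agar in LB were overlaid with 0.7% LB agar seeded with overnight culture at 0.01 OD600. Aqueous 5 mg mL−1 solutions were spotted at 35, 25, 10 and 5 μg, with a 1:1 water/methanol vehicle spot. After 18 h at 37 °C, inhibition zone diameters were measured with a ruler.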

Q: For `CCCCOC(=O)[C@H]1O[C@@H](n2ccc(N)nc2=O)C=C[C@@H]1NC(=O)C[C@@H](N)CCN(C)C(=N)N`, which Activity is on record?
A: The Activity was “Active”.

System: Enterococcus faecalis
Assay: Antibacterial activity against Enterococcus faecalis ATCC 29212 assessed as zone of inhibition incubated for 18 hrs by spot on lawn assay
Format: functional, organism-based
Conditions: not given
Procedure, shortened: as §1

Q: For `CCCCOC(=O)[C@H]1O[C@@H](n2ccc(N)nc2=O)C=C[C@@H]1NC(=O)C[C@@H](N)CCN(C)C(=N)N`, which Activity is on record?
A: The Activity was “Active”.

System: Staphylococcus aureus
Assay: Antibacterial activity against methicillin resistant Staphylococcus aureus assessed as zone of inhibition incubated for 18 hrs by spot on lawn assay
Format: functional, organism-based
Conditions: not given
Procedure, shortened: as §2

Q: Which Activity does the source give for `CCCCOC(=O)[C@H]1O[C@@H](n2ccc(N)nc2=O)C=C[C@@H]1NC(=O)C[C@@H](N)CCN(C)C(=N)N` here?
A: Its Activity is “Active”.

System: Staphylococcus aureus
Assay: Antibacterial activity against NorA deleted Staphylococcus aureus assessed as zone of inhibition incubated for 18 hrs by spot on lawn assay
Format: functional, organism-based
Conditions: not given
Procedure, shortened: as §1

Q: For `CCCCOC(=O)[C@H]1O[C@@H](n2ccc(N)nc2=O)C=C[C@@H]1NC(=O)C[C@@H](N)CCN(C)C(=N)N`, which Activity is on record?
A: Its Activity is “Active”.

System: Staphylococcus aureus
Assay: Antibacterial activity against Staphylococcus aureus assessed as zone of inhibition incubated for 18 hrs by spot on lawn assay
Format: functional, organism-based
Conditions: not given
Procedure, shortened: as §1

Q: Which Activity does the source give for `CCCCOC(=O)[C@H]1O[C@@H](n2ccc(N)nc2=O)C=C[C@@H]1NC(=O)C[C@@H](N)CCN(C)C(=N)N` here?
A: The Activity was “Active”.

System: not listed separately
Assay: Cytotoxicity against human MRC5 cells incubated for 24 hrs by MTS assay
Format: toxicity, cell-based
Conditions: not given
Procedure, shortened: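 MRC-5 lung fibroblasts seeded 5000 per well; medium replaced with compound 16–192 μg mL−1 or matching 1:1 methanol:water vehicle; 24 h, then MTS 3–4 h; absorbance 490 nm; viability relative to untreated cells, normalized to vehicle; CC50 from two independent assays in duplicate, mean ± SD.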

Q: Which CC50 at 24 h does the source give for `CCCCOC(=O)[C@H]1O[C@@H](n2ccc(N)nc2=O)C=C[C@@H]1NC(=O)C[C@@H](N)CCN(C)C(=N)N` here?
A: Its CC50 at 24 h is 21.2 µg/mL (≈ 44.3 µM).

System: Staphylococcus aureus
Assay: Antibacterial activity against NorA deleted Staphylococcus aureus incubated for 16 hrs by broth microdilution method
Format: functional, organism-based
Conditions: 16 h
Procedure, shortened: (§3)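 Cation-adjusted Mueller-Hinton broth microdilution. Overnight cultures from single colonies were diluted to OD600 0.004. Final compound range was 256–2 μg mL−1 in 1:1 methanol/water vehicle, with doxycycline and vehicle controls. Plates were incubated 16 h at 37 °C. OD600 was normalized to controls, and MIC was the lowest concentration inhibiting >90% growth. Two biological replicates in duplicate; reported as a range.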

Q: With `CCCCOC(=O)[C@H]1O[C@@H](n2ccc(N)nc2=O)C=C[C@@H]1NC(=O)C[C@@H](N)CCN(C)C(=N)N` as the molecule, how does the IC50 read?
A: Its IC50 is 34.6 µg/mL (≈ 72.3 µM).

Same assay, conditions: time 16 hrs

Q: For `CCCCOC(=O)[C@H]1O[C@@H](n2ccc(N)nc2=O)C=C[C@@H]1NC(=O)C[C@@H](N)CCN(C)C(=N)N`, which MIC is on record?
A: The MIC was 64 µg/mL (≈ 134 µM).

System: Staphylococcus aureus
Assay: Antibacterial activity against wild type Staphylococcus aureus 8810 incubated for 16 hrs by broth microdilution method
Format: functional, organism-based
Conditions: Staphylococcus aureus, 8810, 16 h
Procedure, shortened: as §3

Q: With `CCCCOC(=O)[C@H]1O[C@@H](n2ccc(N)nc2=O)C=C[C@@H]1NC(=O)C[C@@H](N)CCN(C)C(=N)N` as the molecule, how does the IC50 read?
A: Its IC50 is 23.9 µg/mL (≈ 49.9 µM).

Same assay, conditions: Staphylococcus aureus, 8810; time 16 hrs

Q: For `CCCCOC(=O)[C@H]1O[C@@H](n2ccc(N)nc2=O)C=C[C@@H]1NC(=O)C[C@@H](N)CCN(C)C(=N)N`, which MIC is on record?
A: Its MIC is 64 µg/mL (≈ 134 µM).

System: Staphylococcus aureus
Assay: Antibacterial activity against methicillin resistant Staphylococcus aureus ATCC 43300 incubated for 16 hrs by broth microdilution method
Format: functional, organism-based
Conditions: ATCC 43300, 16 h
Procedure, shortened: as §3

Q: For `CCCCOC(=O)[C@H]1O[C@@H](n2ccc(N)nc2=O)C=C[C@@H]1NC(=O)C[C@@H](N)CCN(C)C(=N)N`, which IC50 is on record?
A: Its IC50 is 28.1 µg/mL (≈ 58.7 µM).

Same assay, conditions: ATCC 43300, time 16 hrs

Q: For `CCCCOC(=O)[C@H]1O[C@@H](n2ccc(N)nc2=O)C=C[C@@H]1NC(=O)C[C@@H](N)CCN(C)C(=N)N`, which MIC is on record?
A: The MIC was 64 µg/mL (≈ 134 µM).

System: Klebsiella pneumoniae
Assay: Antibacterial activity against Klebsiella pneumoniae ATCC 29665 incubated for 16 hrs by broth microdilution method
Format: functional, organism-based
Conditions: ATCC 29665, 16 h

Q: With `CCCCOC(=O)[C@H]1O[C@@H](n2ccc(N)nc2=O)C=C[C@@H]1NC(=O)C[C@@H](N)CCN(C)C(=N)N` as the molecule, how does the IC50 read?
A: Its IC50 is 82.1 µg/mL (≈ 172 µM).

Same assay, conditions: ATCC 29665, time 16 hrs

Q: With `CCCCOC(=O)[C@H]1O[C@@H](n2ccc(N)nc2=O)C=C[C@@H]1NC(=O)C[C@@H](N)CCN(C)C(=N)N` as the molecule, how does the MIC read?
A: Its MIC is greater than 128 µg/mL.

System: Pseudomonas aeruginosa
Assay: Antibacterial activity against MexAB-OprM deleted Pseudomonas aeruginosa incubated for 16 hrs by broth microdilution method
Format: functional, organism-based
Conditions: 16 h

Q: For `CCCCOC(=O)[C@H]1O[C@@H](n2ccc(N)nc2=O)C=C[C@@H]1NC(=O)C[C@@H](N)CCN(C)C(=N)N`, which IC50 is on record?
A: Its IC50 is 79.8 µg/mL (≈ 167 µM).

Same assay, conditions: time 16 hrs

Q: For `CCCCOC(=O)[C@H]1O[C@@H](n2ccc(N)nc2=O)C=C[C@@H]1NC(=O)C[C@@H](N)CCN(C)C(=N)N`, which MIC is on record?
A: The MIC was greater than 128 µg/mL.

System: Acinetobacter baumannii
Assay: Antibacterial activity against Acinetobacter baumannii ATCC 17978 incubated for 16 hrs by broth microdilution method
Format: functional, organism-based
Conditions: ATCC 17978, 16 h

Q: With `CCCCOC(=O)[C@H]1O[C@@H](n2ccc(N)nc2=O)C=C[C@@H]1NC(=O)C[C@@H](N)CCN(C)C(=N)N` as the molecule, how does the IC50 read?
A: Its IC50 is 61.5 µg/mL (≈ 129 µM).

Same assay, conditions: ATCC 17978, time 16 hrs

Q: For `CCCCOC(=O)[C@H]1O[C@@H](n2ccc(N)nc2=O)C=C[C@@H]1NC(=O)C[C@@H](N)CCN(C)C(=N)N`, which MIC is on record?
A: Its MIC is greater than 128 µg/mL.

System: Candida albicans
Assay: Antifungal activity against Candida albicans incubated for 16 hrs by broth microdilution method
Format: functional
Conditions: not given

Q: With `CCCCOC(=O)[C@H]1O[C@@H](n2ccc(N)nc2=O)C=C[C@@H]1NC(=O)C[C@@H](N)CCN(C)C(=N)N` as the molecule, how does the MIC read?
A: The MIC was greater than 256 µg/mL.

System: Saccharomyces cerevisiae
Assay: Antifungal activity against Saccharomyces cerevisiae incubated for 16 hrs by broth microdilution method
Format: functional
Conditions: not given

Q: With `CCCCOC(=O)[C@H]1O[C@@H](n2ccc(N)nc2=O)C=C[C@@H]1NC(=O)C[C@@H](N)CCN(C)C(=N)N` as the molecule, how does the MIC read?
A: Its MIC is 64 µg/mL (≈ 134 µM).

System: not listed separately
Assay: Selectivity index, ratio of CC50 for human MRC5 cells to IC50 for NorA deleted Staphylococcus aureus
Format: toxicity
Conditions: read-out: Ratio CC50/IC50

Q: For `CCCCOC(=O)[C@H]1O[C@@H](n2ccc(N)nc2=O)C=C[C@@H]1NC(=O)C[C@@H](N)CCN(C)C(=N)N`, which selectivity ratio is on record?
A: Its selectivity ratio is 0.6.

System: not listed separately
Assay: Selectivity index, ratio of CC50 for human MRC5 cells to IC50 for Staphylococcus aureus
Format: toxicity
Conditions: read-out: Ratio CC50/IC50

Q: Which selectivity ratio does the source give for `CCCCOC(=O)[C@H]1O[C@@H](n2ccc(N)nc2=O)C=C[C@@H]1NC(=O)C[C@@H](N)CCN(C)C(=N)N` here?
A: The selectivity ratio was 0.9.

System: not listed separately
Assay: Selectivity index, ratio of CC50 for human MRC5 cells to IC50 for methicillin resistant Staphylococcus aureus
Format: toxicity
Conditions: read-out: Ratio CC50/IC50

Q: With `CCCCOC(=O)[C@H]1O[C@@H](n2ccc(N)nc2=O)C=C[C@@H]1NC(=O)C[C@@H](N)CCN(C)C(=N)N` as the molecule, how does the selectivity ratio read?
A: The selectivity ratio was 0.7.

System: not listed separately
Assay: Selectivity index, ratio of CC50 for human MRC5 cells to IC50 for Enterococcus faecalis ATCC 29212
Format: toxicity
Conditions: read-out: Ratio CC50/IC50

Q: Which selectivity ratio does the source give for `CCCCOC(=O)[C@H]1O[C@@H](n2ccc(N)nc2=O)C=C[C@@H]1NC(=O)C[C@@H](N)CCN(C)C(=N)N` here?
A: The selectivity ratio was 1.3.

System: not listed separately
Assay: Selectivity index, ratio of CC50 for human MRC5 cells to IC50 for vancomycin-resistant Enterococcus
Format: toxicity
Conditions: read-out: Ratio CC50/IC50

Q: For `CCCCOC(=O)[C@H]1O[C@@H](n2ccc(N)nc2=O)C=C[C@@H]1NC(=O)C[C@@H](N)CCN(C)C(=N)N`, which selectivity ratio is on record?
A: The selectivity ratio was 0.2.

System: not listed separately
Assay: Selectivity index, ratio of CC50 for human MRC5 cells to IC50 for Klebsiella pneumoniae ATCC 29665
Format: toxicity
Conditions: read-out: Ratio CC50/IC50

Q: With `CCCCOC(=O)[C@H]1O[C@@H](n2ccc(N)nc2=O)C=C[C@@H]1NC(=O)C[C@@H](N)CCN(C)C(=N)N` as the molecule, how does the selectivity ratio read?
A: The selectivity ratio was 0.3.

System: not listed separately
Assay: Selectivity index, ratio of CC50 for human MRC5 cells to IC50 for MexAB-OprM deleted Pseudomonas aeruginosa
Format: toxicity
Conditions: read-out: Ratio CC50/IC50

Q: With `CCCCOC(=O)[C@H]1O[C@@H](n2ccc(N)nc2=O)C=C[C@@H]1NC(=O)C[C@@H](N)CCN(C)C(=N)N` as the molecule, how does the selectivity ratio read?
A: The selectivity ratio was 0.3.

System: not listed separately
Assay: Selectivity index, ratio of CC50 for human MRC5 cells to IC50 for Acinetobacter baumannii ATCC 17978
Format: toxicity
Conditions: read-out: Ratio CC50/IC50

Q: Which selectivity ratio does the source give for `CCCCOC(=O)[C@H]1O[C@@H](n2ccc(N)nc2=O)C=C[C@@H]1NC(=O)C[C@@H](N)CCN(C)C(=N)N` here?
A: Its selectivity ratio is 0.3.

System: Enterococcus faecalis
Assay: Antibacterial activity against Enterococcus faecalis ATCC 29212 incubated for 20 hrs by broth microdilution method
Conditions: ATCC 29212, 20 h

Q: Which IC50 does the source give for `CCCCOC(=O)[C@H]1O[C@@H](n2ccc(N)nc2=O)C=C[C@@H]1NC(=O)C[C@@H](N)CCN(C)C(=N)N` here?
A: The IC50 was 16.1 µg/mL (≈ 33.6 µM).

Q: And the MIC?
A: The MIC was 32 µg/mL (≈ 66.9 µM).

System: Enterococcus
Assay: Antibacterial activity against vancomycin-resistant Enterococcus incubated for 20 hrs by broth microdilution method
Conditions: not given

Q: What does the source list for `CCCCOC(=O)[C@H]1O[C@@H](n2ccc(N)nc2=O)C=C[C@@H]1NC(=O)C[C@@H](N)CCN(C)C(=N)N`?
A: IC50: 130 µg/mL (≈ 272 µM); MIC: 256 µg/mL (≈ 535 µM)
